According to article PMC3447108 (Bioconjugate chemistry, 2012):
Like-named read-outs stand apart in the source and are kept apart here.

Key:
[1] = in vivo; cited from earlier work
RGC-5 cells [2] = assay type: cell-based, mouse; conditions: FITC-annexin V; compared to 3 with Alexa Fluor 647-annexin V; data not shown
Outline: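 RGC-5 cells are grown in phenol-free DMEM with 10% FBS at 37°C and 5% CO2. They are given 5 µM staurosporine in growth medium for 3 h, then co-incubated for 30 min with up to 10 µM quenched test compound plus FITC-annexin V. Propidium iodide (500 nM) is added for 5 min. Cells are rinsed three times in phenol-free medium and imaged by fluorescence microscopy.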

RGC-5 cells [3] = assay: Non-target activation in healthy cells, LysoTracker co-localization; assay type: cell-based, mouse
caspase 3 = molecular target: T1, caspase 3 (Homo sapiens, UniProt P42574); assay: Caspase 3 probe cleavage; assay type: biochemical; conditions: HEPES buffer pH 7.4, 10 mM DTT, 37°C, 640/680 nm
T1 sequence (P42574 29-175 limits assumed): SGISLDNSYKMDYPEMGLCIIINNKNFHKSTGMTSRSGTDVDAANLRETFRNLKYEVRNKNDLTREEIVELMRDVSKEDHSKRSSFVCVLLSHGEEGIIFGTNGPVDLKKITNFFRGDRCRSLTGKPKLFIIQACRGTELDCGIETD
T1 sequence (P42574 176-277 limits assumed): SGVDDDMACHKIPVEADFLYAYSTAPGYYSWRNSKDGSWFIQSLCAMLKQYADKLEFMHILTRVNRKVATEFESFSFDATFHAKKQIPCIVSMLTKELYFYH
Outline: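 Human recombinant caspase 3 (E. coli-expressed; 50 U, 1.4 × 10−6 mg) is pre-equilibrated for 10 min at 37°C in the stated buffer with 0.1% CHAPS, 10% glycerol and 1 mM EDTA. Quenched test compound (2 µM solution) is added, and fluorescence is read continuously for 30 min at 37°C. Signals are background-subtracted and normalized to enzyme mass. Initial 0–5 min rates come from linear fits; Km and kcat come from nonlinear regression of cleavage rates.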

[4] = tested on: retinal ganglion cell apoptosis; conditions: directly applied into the vitreous humor; models of RGC degeneration; ref [6],[10]; cited from earlier work
RGC-5 cells [5] = assay: Staurosporine differentiation and morphology of RGC-5 cells; assay type: cell-based, mouse
RGC-5 cells [6] = assay: Induction of apoptosis and probe activation by cytotoxic agents; assay type: cell-based, mouse
RGC-5 cells [7] = assay: NMDA / glutamate excitotoxicity model; assay type: cell-based, mouse; conditions: native and SS-differentiated; up to 5 mM, up to 48 hrs; data not shown
[8] = Figures 5–7, S9, S10 (ionomycin), Figure 6 (SS), doxorubicin data not shown

(kkkrkv) linked to a cleavage sequence consisting of L amino acids (KDEVDAPC) [compound 1]
systemic toxicity [1]: without the systemic toxicity of the HIV-1 Tat sequence
coincidence of probe activation with annexin V binding (RGC-5 cells [2]): Identical results
probe signal in healthy cells (RGC-5 cells [3]; 2 hr exposure, fluorescence microscopy): no significant probe signal
Pearson’s coefficient, LysoTracker compartments and activated probe (RGC-5 cells [3]; SS-differentiated RGC-5 cells, 3 hrs): 0.612
punctate probe signal in LysoTracker-labeled compartments (RGC-5 cells [3]; healthy native and SS-differentiated RGC-5 cells, 3 hrs): delayed appearance of punctate signal
Pearson’s coefficient, LysoTracker compartments and activated probe (RGC-5 cells [3]; native RGC-5 cells, 3 hrs): 0.566
kcat/Km (caspase 3): 435 (FU min^−1 µM^−1)/nM
detection of RGC apoptosis in vivo [4]: detect RGC apoptosis in models of RGC degeneration in vivo

CN[C@@H]1C[C@H]2O[C@@](C)([C@@H]1OC)n1c3ccccc3c3c4c(c5c6ccccc6n2c5c31)C(=O)NC4 [SS, staurosporine]
time to differentiation morphology (RGC-5 cells [5]; 0.5 µM SS, 37°C, bright field microscopy): ≤ 1 hour
time to completion of morphological changes (RGC-5 cells [5]; SS, room temperature): approximately 2 hours
toxic concentration (blebbing and disruption of neurite morphology) (RGC-5 cells [5]; concentrations exceeding the value): exceeding 2 µM
apoptosis and probe activation upon treatment (RGC-5 cells [6]; [8]): readily observed

COc1cccc2c1C(=O)c1c(O)c3c(c(O)c1C2=O)C[C@@](O)(C(=O)CO)C[C@@H]3O[C@H]1C[C@H](N)[C@H](O)[C@H](C)O1 [doxorubicin]
apoptosis and probe activation upon treatment (RGC-5 cells [6]): readily observed

CN[C@H](CC(=O)O)C(=O)O [NMDA]
loss in viability (RGC-5 cells [7]): no loss in viability

C[C@H](CCC(=O)O)C[C@H](C)C[C@H](C)C(=O)/C=C(\O)[C@H](C)C[C@H](C)C/C=C/[C@@H](C)[C@@H](O)[C@@H](C)[C@@H](O)C[C@@H]1CC[C@@](C)([C@H]2CC[C@@](C)([C@@H](C)O)O2)O1 [ionomycin]
apoptosis and probe activation upon treatment (RGC-5 cells [6]; [8]): readily observed
